# Where “and” joins values, the source holds several entries; their conditions need not be identical. Equal entries are not always repeated. Calls of active or inactive are those of the source. Unless noted, how the calls were made is not given here.
# Key:
# [1] = target: Pantothenate synthetase (Mycobacterium tuberculosis (strain ATCC 25618 / H37Rv)) (UniProt P9WIL5); assay: Coupled enzyme confirmation of inhibitors against recombinant Mtb PanC (AID 375); settings: coupled enzyme assay; at 10 µM, stronger effect = higher value;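 further: 0% = full reaction with vehicle and 100% = no enzyme background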
# [2] = Her2 expression decrease, cell viability multiplex – SKBR3 breast tumor cells, AlphaScreen, ATP viability, primary screen (AID 461;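 active means Her2 level under about 52% in both replicate screens, with viability over 70% of control, limit read from the data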;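 on Her2 level: lower value means less Her2 protein in the cells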;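 on viability: percent of carrier control wells set as 100% viability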); settings: SKBR3 Her2 protein level, 18-24 h, measured here: SKBR3 viability, ATP luminescence, at 10 µM
# [3] = target: Receptor tyrosine-protein kinase erbB-2 (Homo sapiens) (UniProt P04626); assay: as above; settings: 18-24 h, at 10 µM, stronger effect = lower value
# [4] = reduced viability of SK-BR-3 breast cancer cells – cell-based, 24 h, human, pilot screen (AID 572;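 active means viability at or below 10% of carrier control in both of two separate runs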;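 further: compound exposure lasted between 18 and 24 h rather than exactly 24 h; 100% = carrier-treated control wells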); settings: SK-BR-3 viability, CellTiter-Glo luminescence, at 10 µM, stronger effect = lower value
# [5] = HUVEC growth inhibition – cell-based, human, primary screen (AID 575;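 active means viability at or below 30% in both replicate assays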;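 further: 100% = median of untreated cell wells with 0.1% DMSO on each plate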); settings: HUVEC proliferation, CellTiter-Glo luminescence, 72 h; at 10 µM; stronger effect = lower value
# How it was run: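 System – primary HUVEC, no more than 12 passages · Medium – Low-serum (2% FBS) EBM, supplemented · Times – 72 h exposure, 37 °C, 5% CO2, 30 min RT equilibration · Measured by – luminescent ATP assay · Read-out – % viability relative to median vehicle-well signal on each plate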
# [6] = H69AR cell proliferation blockers – human, duplicate replicates, primary screen (AID 580;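 active means viability at or under a set limit in both replicates, limit being median viability minus 3 SD, cut at about 48% in these data, passing the limit was not always enough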;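 further: 100% = mean luminescence of untreated wells and 0% = no signal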); settings: H69AR lung tumor cells viability, ATP luminescence, 72 h; at 10 µM; stronger effect = lower value
# [7] = MRP1 drug-resistance reversers in H69AR cells – cell-based, doxorubicin co-treatment, pilot screen (AID 601;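 active means viability loss from added drug above about 55%, and viability with drug at most 40%, in both replicates, limit read from the data, passing the limit was not always enough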); settings: CellTiter-Glo, 72 h, at 10 µM; for differential viability (reversal): stronger effect = higher value
# [8] = yeast transport mutant growth inhibition pilot in 384-well plates, post-Golgi transport modulator project (AID 636; in the data active means inhibition above about 31%); settings: absorbance 615 nm, about 18 h, stronger effect = higher value
# [9] = growth suppression of yeast trafficking mutant, preliminary HTS, modulators of trafficking downstream of Golgi apparatus project, 1536-format plate, OD 615 nm (AID 637; in the data active means inhibition above about 30%); settings: yeast transport mutant growth, absorbance 615 nm, 18 h; stronger effect = higher value
# [10] = H69AR cells + 2 uM doxorubicin, measured here: viability with 2 uM doxorubicin, stronger effect = lower value
# [11] = H69AR cells, compound alone cytotoxicity
# Receptor tyrosine-protein kinase erbB-2 (Homo sapiens), sequence (P04626 whole entry, looked up): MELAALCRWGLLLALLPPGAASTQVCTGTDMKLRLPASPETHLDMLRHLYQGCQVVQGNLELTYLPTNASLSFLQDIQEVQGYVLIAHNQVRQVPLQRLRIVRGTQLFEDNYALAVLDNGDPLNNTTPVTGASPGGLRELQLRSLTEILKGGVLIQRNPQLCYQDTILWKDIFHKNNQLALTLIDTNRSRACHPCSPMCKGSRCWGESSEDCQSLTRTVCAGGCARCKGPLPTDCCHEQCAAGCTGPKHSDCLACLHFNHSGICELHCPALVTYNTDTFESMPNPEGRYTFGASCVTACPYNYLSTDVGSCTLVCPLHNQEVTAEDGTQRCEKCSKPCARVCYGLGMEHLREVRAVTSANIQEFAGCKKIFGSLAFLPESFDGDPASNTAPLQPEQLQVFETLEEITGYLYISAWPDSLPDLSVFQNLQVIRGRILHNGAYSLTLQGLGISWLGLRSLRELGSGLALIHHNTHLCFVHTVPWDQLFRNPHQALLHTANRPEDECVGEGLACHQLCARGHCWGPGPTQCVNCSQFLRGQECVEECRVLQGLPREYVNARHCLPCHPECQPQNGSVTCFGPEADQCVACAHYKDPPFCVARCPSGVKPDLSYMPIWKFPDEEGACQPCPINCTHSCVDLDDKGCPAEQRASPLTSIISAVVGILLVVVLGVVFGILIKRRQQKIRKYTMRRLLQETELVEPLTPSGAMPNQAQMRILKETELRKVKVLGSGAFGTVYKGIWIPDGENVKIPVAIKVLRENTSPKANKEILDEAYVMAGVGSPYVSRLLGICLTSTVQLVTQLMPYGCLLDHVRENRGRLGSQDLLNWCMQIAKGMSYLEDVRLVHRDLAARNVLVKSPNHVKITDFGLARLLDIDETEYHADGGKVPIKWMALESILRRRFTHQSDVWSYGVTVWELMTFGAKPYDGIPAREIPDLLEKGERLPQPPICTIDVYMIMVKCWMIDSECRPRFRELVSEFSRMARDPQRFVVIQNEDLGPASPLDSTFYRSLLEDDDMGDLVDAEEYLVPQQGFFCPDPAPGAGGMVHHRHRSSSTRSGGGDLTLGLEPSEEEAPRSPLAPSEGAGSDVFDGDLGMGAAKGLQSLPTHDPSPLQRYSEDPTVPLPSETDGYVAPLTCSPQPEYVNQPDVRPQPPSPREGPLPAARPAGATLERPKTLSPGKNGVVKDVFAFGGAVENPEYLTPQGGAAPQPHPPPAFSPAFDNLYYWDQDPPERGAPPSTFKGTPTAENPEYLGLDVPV
# Pantothenate synthetase (Mycobacterium tuberculosis (strain ATCC 25618 / H37Rv)), sequence (P9WIL5 whole entry, looked up): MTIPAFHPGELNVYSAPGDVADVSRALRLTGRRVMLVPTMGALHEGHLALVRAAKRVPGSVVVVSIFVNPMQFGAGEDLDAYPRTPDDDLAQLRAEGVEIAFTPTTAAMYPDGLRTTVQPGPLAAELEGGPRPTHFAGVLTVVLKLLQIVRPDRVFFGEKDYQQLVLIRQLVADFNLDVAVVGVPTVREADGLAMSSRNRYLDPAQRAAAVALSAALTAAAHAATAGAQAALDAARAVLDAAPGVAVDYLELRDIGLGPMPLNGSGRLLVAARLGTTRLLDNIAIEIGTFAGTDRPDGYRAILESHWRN
Structure (SMILES),inhibition [1],viability [2],Her2 level [3],viability [4],viability [5],viability [6],differential viability (reversal) ([7]; H69AR cells + 2 uM doxorubicin),"viability [7, 10]","viability [7, 11]",inhibition [8],inhibition [9]
CC(=NCCCO)c1c(O)n(Cc2ccccc2)c(=O)[nH]c1=O,0% (inactive),95%,94% (inactive),95% (inactive),98.6% (inactive),94.4% (inactive),4.15% (inactive),90.2%,94.4%,-4.61% (inactive),3.67% (inactive)
COc1ccccc1N(CC(=O)NC1CCCCC1)C(=O)c1cnn(C(C)C)c1,7% (inactive),96.5%,104% (inactive),96.5% (inactive),103% (inactive),106% (inactive),8.82% (inactive),97.2%,106%,1.08% (inactive),-5.24% (inactive)
C[N+]1(C)[C@@H]2CC[C@H]1CC(OC(=O)C(CO)c1ccccc1)C2 (some centres not stated),6% (inactive) and 13% (inactive),97.5% and 140%,100% (inactive) and 106% (inactive),97.5% (inactive) and 140% (inactive),103% (inactive) and 106% (inactive),100% (inactive) and 112% (inactive),4.59% (inactive) and 7.77% (inactive),95.6% and 104%,100% and 112%,–,–
CC(C)=CCSc1nnc([C@@H](N)Cc2c[nH]c3ccccc23)o1,7% (inactive),102%,110% (inactive),102% (inactive),75.4% (inactive),94% (inactive),2.83% (inactive),91.2%,94%,-0.27% (inactive),-8.39% (inactive)
CC(=NCc1cccnc1)c1c(O)n(Cc2ccccc2)c(=O)[nH]c1=O,1% (inactive),91.5%,90.5% (inactive),91.5% (inactive),92.6% (inactive),93.5% (inactive),-4.79% (inactive),98.3%,93.5%,-0.27% (inactive),2.95% (inactive)
COc1ccc(CN2CCN(c3ccccc3F)CC2)c(OC)c1,1% (inactive),92%,88% (inactive),92% (inactive),91.1% (inactive),128% (inactive),42.5% (inactive),85.4%,128%,-4.46% (inactive),-0.98% (inactive)
O=C(C1CCCN(S(=O)(=O)c2cccc3nsnc23)C1)N1CCC2(CC1)OCCO2 (configuration not stated),0% (inactive),97%,100% (inactive),97% (inactive),100% (inactive),81.6% (inactive),-16.9% (inactive),98.5%,81.6%,-5% (inactive),1.33% (inactive)
COc1ccc(N2CCN(CCCN)CC2)cc1,0% (inactive),94.5%,88% (inactive),94.5% (inactive),72.6% (inactive),81.5% (inactive),3.81% (inactive),77.7%,81.5%,-0.91% (inactive),-1.27% (inactive)
C(#CCN1CCOCC1)COCC#Cc1ccccc1,0% (inactive),92.5%,85.5% (inactive),92.5% (inactive),91.4% (inactive),101% (inactive),15.2% (inactive),85.3%,101%,-5.41% (inactive),1.11% (inactive)
CCOP(=S)(OCC)c1ccc(N(C)C)cc1,0% (inactive),92.5%,104% (inactive),92.5% (inactive),93.6% (inactive),78.3% (inactive),-9.22% (inactive),87.5%,78.3%,4.29% (inactive),-12.1% (inactive)
Cc1[nH]c2c(Cl)cccc2c1CCN,0% (inactive),97.5%,85.5% (inactive),97.5% (inactive),84.4% (inactive),13.2% (active),-69.9% (inactive),83.1%,13.2%,-4.67% (inactive),5.9% (inactive)
O=c1c2ccccc2nc(CSc2ncnc3nc[nH]c23)n1-c1ccccc1,0% (inactive),96%,97.5% (inactive),96% (inactive),87.6% (inactive),80.9% (inactive),-8.74% (inactive),89.6%,80.9%,-1.92% (inactive),-10.5% (inactive)
O=c1[nH]c(=O)n(Cc2ccco2)c(O)c1C=NCCCn1ccnc1,0% (inactive),88.5%,104% (inactive),88.5% (inactive),93.5% (inactive),95.2% (inactive),0.33% (inactive),94.8%,95.2%,0.77% (inactive),-3.33% (inactive)
N#Cc1ccccc1Cn1cc(C(=O)c2ccco2)c2ccccc21,0% (inactive),98.5%,96% (inactive),98.5% (inactive),105% (inactive),82% (inactive),-3.02% (inactive),85%,82%,-4.32% (inactive),14.5% (inactive)
Cc1cc(N2C(=O)C3CCCN3C2c2cccc(Cl)c2)no1 (configuration not stated),4% (inactive),95%,96.5% (inactive),95% (inactive),89.3% (inactive),109% (inactive),21% (inactive),88%,109%,-0.13% (inactive),-0.97% (inactive)
C=CCn1c(O)c(C(C)=NCc2cccnc2)c(=O)[nH]c1=O,0% (inactive),104%,113% (inactive),104% (inactive),88.1% (inactive),92.2% (inactive),4.8% (inactive),87.4%,92.2%,-6.49% (inactive),-1.33% (inactive)
OCC12COC3c4ccccc4C(OC1)N32 (configuration not stated),0% (inactive),110%,118% (inactive),110% (inactive),94% (inactive),97.3% (inactive),4.61% (inactive),92.7%,97.3%,-5.47% (inactive),-5.81% (inactive)
Cc1ccc(C)c(NC2=NCCCS2)c1,0% (inactive),108%,89.5% (inactive),108% (inactive),91.9% (inactive),104% (inactive),11.3% (inactive),92.9%,104%,-8.08% (inactive),-1.59% (inactive)
Cc1ccc(-c2nc(CS(=O)CC(=O)N3CCC4(CC3)OCCO4)c(C)o2)cc1 (configuration not stated),0% (inactive),92.5%,99% (inactive),92.5% (inactive),96.4% (inactive),85.1% (inactive),-10.6% (inactive),95.7%,85.1%,-4.42% (inactive),-0.79% (inactive)
CC1=C(C(=O)N2CCC3(CC2)OCCO3)C2(CCC(C)CC2)OC1=O (configuration not stated),0% (inactive),92.5%,102% (inactive),92.5% (inactive),101% (inactive),98.4% (inactive),-4.92% (inactive),103%,98.4%,-0.77% (inactive),0.17% (inactive)
COC(=O)c1c(C)n(Cc2ccc3c(c2)OCO3)c2ccc(O)cc12,6% (inactive),116%,95% (inactive),116% (inactive),54.5% (inactive),105% (inactive),5.33% (inactive),100%,105%,-3.6% (inactive),-1.94% (inactive)
c1cncc(CNC2=NCCCCC2)c1,1% (inactive),80.5%,106% (inactive),80.5% (inactive),96.6% (inactive),97.4% (inactive),6.13% (inactive),91.3%,97.4%,-0.78% (inactive),-4.92% (inactive)
CC(C)C(=O)c1cn(Cc2ccccc2C#N)c2ccccc12,8% (inactive),98%,100% (inactive),98% (inactive),97% (inactive),82.8% (inactive),-7.5% (inactive),90.3%,82.8%,-4.53% (inactive),3.97% (inactive)
CCN1c2nc3c(C)cccn3c(=O)c2CC2(C(=O)N(C)C(=O)N(C)C2=O)C1C (configuration not stated),0% (inactive),101%,94.5% (inactive),101% (inactive),88.9% (inactive),91.4% (inactive),4.38% (inactive),87%,91.4%,-4.59% (inactive),-2.13% (inactive)
CC(C)OCCCNC(=O)c1c(N)n(CC2CCCO2)c2nc3ccccc3nc12 (configuration not stated),2% (inactive),100%,71.5% (inactive),100% (inactive),55.2% (inactive),59.6% (inactive),-19.6% (inactive),79.2%,59.6%,-4.8% (inactive),-4.13% (inactive)
Cc1nn(Cc2ccccc2Cl)c(Cl)c1C(=O)OCC(=O)NCc1ccco1,0% (inactive),85%,76% (inactive),85% (inactive),98.6% (inactive),85.6% (inactive),-6.68% (inactive),92.3%,85.6%,-3.2% (inactive),-0.82% (inactive)
CCN(CC)CCN=Cc1c(O)n(CCC2=CCCCC2)c(=O)[nH]c1=O,5% (inactive),90.5%,86% (inactive),90.5% (inactive),62.5% (inactive),74.7% (inactive),-11.4% (inactive),86.1%,74.7%,-5.84% (inactive),-4.29% (inactive)
Cc1ccc(CS(=O)(=O)CCC(=O)N2CCC3(CC2)OCCO3)cc1,7% (inactive),106%,118% (inactive),106% (inactive),121% (inactive),97.7% (inactive),9.99% (inactive),87.7%,97.7%,-4.87% (inactive),-0.82% (inactive)
Cn1c(O)c(C=NCc2ccco2)c(=O)n(C)c1=O,0% (inactive),106%,96% (inactive),106% (inactive),96.8% (inactive),95.1% (inactive),5% (inactive),90.1%,95.1%,-4.53% (inactive),14.7% (inactive)
